≈ marks a conversion by molar mass, not a printed value.
Columns and labels:
Pseudomonas aeruginosa = assay: Antibacterial activity against Pseudomonas aeruginosa NCIM 2036 after 24 hrs by agar well diffusion assay; type: functional; details: NCIM 2036, 24 h
In short: (§1)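 Agar well diffusion per NCCLS; NCIM standard strains. Nutrient agar seeded with 0.1 mL bacterial suspension in sterile 0.85% saline at 10⁵ CFU/mL. Plates in triplicate, 37 0.5 °C, 24 h. MIC taken as lowest concentration giving complete growth inhibition.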

Klebsiella pneumoniae = assay: Antibacterial activity against Klebsiella pneumoniae NCIM 5082 after 24 hrs by agar well diffusion assay; type: functional; details: NCIM 5082, 24 h; in short: as §1
Micrococcus luteus = assay: Antibacterial activity against Micrococcus luteus NCIM 2155 after 24 hrs by agar well diffusion assay; type: functional; details: NCIM 2155, 24 h; in short: as §1
[1] = Toxicity against Brine shrimp nauplii after 24 hrs; type: organism-based; details: artemia salina, in vivo; read-out: ED50
In short: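 Artemia salina nauplii hatched 38 h in sterile brine (sea salt 38 g/L, pH 8.5) under aeration; 10 nauplii per vial exposed to graded compound concentrations in 5 mL final volume, 37 °C, 24 h under incandescent light. Survivors counted; percent lethality versus vehicle-treated controls; ED50 from probit analysis; podophyllotoxin positive control.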

Aspergillus niger = assay: Antifungal activity against Aspergillus niger NCIM 548 after 48 hrs by agar well diffusion assay; type: functional; details: NCIM 548, 48 h
In short: (§2)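 Fungal spore suspensions in sterile distilled water set to final 10⁶ CFU/mL; 0.1 mL spread on Potato-Dextrose-Agar. NCCLS agar well diffusion with NCIM standard strains: 6 mm wells given 0.1 mL compound diluted in 1% DMSO, final 16 to 512 µg/mL. Triplicate plates held 48 h at 28 0.2 °C. MIC is lowest concentration fully inhibiting growth.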

Penicillium chrysogenum = assay: Antifungal activity against Penicillium chrysogenum NCIM 738 after 48 hrs by agar well diffusion assay; type: functional; details: NCIM 738, 48 h; in short: as §2
Proteus vulgaris = assay: Antibacterial activity against Proteus vulgaris NCIM 2813 after 24 hrs by agar well diffusion assay; type: functional; details: NCIM 2813, 24 h; in short: as §1
Aspergillus oryzae = assay: Antifungal activity against Aspergillus oryzae NCIM 643 after 48 hrs by agar well diffusion assay; type: functional; details: NCIM 643, 48 h; in short: as §2
Bacillus subtilis = assay: Antibacterial activity against Bacillus subtilis NCIM 2063 after 24 hrs by agar well diffusion assay; type: functional; details: NCIM 2063, 24 h; in short: as §1
Bacillus pumilus = assay: Antibacterial activity against Bacillus pumilus NCIM 2327 after 24 hrs by agar well diffusion assay; details: NCIM 2327, 24 h
Staphylococcus aureus = assay: Antibacterial activity against Staphylococcus aureus NCIM 2079 after 24 hrs by agar well diffusion assay; type: functional; details: NCIM 2079, 24 h; in short: as §1
Escherichia coli = assay: Antibacterial activity against Escherichia coli NCIM 2065 after 24 hrs by agar well diffusion assay; type: functional; details: NCIM 2065, 24 h; in short: as §1
Candida albicans = assay: Antifungal activity against Candida albicans NCIM 3102 after 48 hrs by agar well diffusion assay; type: functional; details: NCIM 3102, 48 h; in short: as §2

Row | Structure (SMILES) | MIC (Pseudomonas aeruginosa) [µg/mL] | MIC (Klebsiella pneumoniae) [µg/mL] | MIC (Micrococcus luteus) [µg/mL] | LC50 at 24 h [1] [µg/mL] | MIC (Aspergillus niger) [µg/mL] | MIC (Penicillium chrysogenum) [µg/mL] | MIC (Proteus vulgaris) [µg/mL] | MIC (Aspergillus oryzae) [µg/mL] | MIC (Bacillus subtilis) [µg/mL] | MIC (Bacillus pumilus) [µg/mL] | MIC (Staphylococcus aureus) [µg/mL] | MIC (Escherichia coli) [µg/mL] | MIC (Candida albicans) [µg/mL]
1 | COc1cc(/C=C/C(=O)c2ccccc2NC(=O)NS(=O)(=O)c2ccc(C)cc2)ccc1O | 64 (≈ 137 µM) | 128 (≈ 274 µM) | 128 (≈ 274 µM) | 17.8 (≈ 38.2 µM) | 128 (≈ 274 µM) | 128 (≈ 274 µM) | 128 (≈ 274 µM) | 128 (≈ 274 µM) | 64 (≈ 137 µM) | 64 (≈ 137 µM) | 128 (≈ 274 µM) | 64 (≈ 137 µM) | 128 (≈ 274 µM)
2 | Cc1ccc(S(=O)(=O)NC(=O)Nc2ccccc2C(=O)/C=C/c2ccc(Cl)cc2)cc1 | 32 (≈ 70.3 µM) | 64 (≈ 141 µM) | 64 (≈ 141 µM) | 6.92 (≈ 15.2 µM) | 64 (≈ 141 µM) | 64 (≈ 141 µM) | 64 (≈ 141 µM) | 64 (≈ 141 µM) | 32 (≈ 70.3 µM) | 32 (≈ 70.3 µM) | 32 (≈ 70.3 µM) | 32 (≈ 70.3 µM) | 64 (≈ 141 µM)
3 | Cc1ccc(S(=O)(=O)NC(=O)Nc2ccccc2C(=O)/C=C/c2ccncc2)cc1 | 128 (≈ 304 µM) | 64 (≈ 152 µM) | 64 (≈ 152 µM) | 16.8 (≈ 39.9 µM) | 64 (≈ 152 µM) | 64 (≈ 152 µM) | 64 (≈ 152 µM) | 64 (≈ 152 µM) | 128 (≈ 304 µM) | 64 (≈ 152 µM) | 64 (≈ 152 µM) | 64 (≈ 152 µM) | 64 (≈ 152 µM)
4 | Cc1ccc(/C=C/C(=O)c2ccccc2NC(=O)NS(=O)(=O)c2ccc(C)cc2)cc1 | 256 (≈ 589 µM) | 256 (≈ 589 µM) | 256 (≈ 589 µM) | 15.3 (≈ 35.2 µM) | 256 (≈ 589 µM) | 256 (≈ 589 µM) | 256 (≈ 589 µM) | 256 (≈ 589 µM) | 256 (≈ 589 µM) | 256 (≈ 589 µM) | 128 (≈ 295 µM) | 256 (≈ 589 µM) | 256 (≈ 589 µM)
5 | Cc1ccc(S(=O)(=O)NC(=O)Nc2ccccc2C(=O)/C=C/c2cccnc2)cc1 | 128 (≈ 304 µM) | 128 (≈ 304 µM) | 128 (≈ 304 µM) | 14.1 (≈ 33.4 µM) | 128 (≈ 304 µM) | 128 (≈ 304 µM) | 128 (≈ 304 µM) | 128 (≈ 304 µM) | 128 (≈ 304 µM) | 128 (≈ 304 µM) | 128 (≈ 304 µM) | 128 (≈ 304 µM) | 128 (≈ 304 µM)
6 | COc1cccc(/C=C/C(=O)c2ccccc2NC(=O)NS(=O)(=O)c2ccc(C)cc2)c1 | 128 (≈ 284 µM) | 128 (≈ 284 µM) | 128 (≈ 284 µM) | 23.2 (≈ 51.4 µM) | 128 (≈ 284 µM) | 128 (≈ 284 µM) | 128 (≈ 284 µM) | 128 (≈ 284 µM) | 128 (≈ 284 µM) | 128 (≈ 284 µM) | 128 (≈ 284 µM) | 128 (≈ 284 µM) | 128 (≈ 284 µM)
7 | Cc1ccc(S(=O)(=O)NC(=O)Nc2ccccc2C(=O)/C=C/c2cccc([N+](=O)[O-])c2)cc1 | 256 (≈ 550 µM) | 256 (≈ 550 µM) | 256 (≈ 550 µM) | 44.5 (≈ 95.5 µM) | 256 (≈ 550 µM) | 256 (≈ 550 µM) | 256 (≈ 550 µM) | 256 (≈ 550 µM) | 256 (≈ 550 µM) | 256 (≈ 550 µM) | 256 (≈ 550 µM) | 256 (≈ 550 µM) | 256 (≈ 550 µM)
